Measurements of several laboratories.
Lines come from different studies, so protocols differ.
Organism: Klebsiella pneumoniae
Effect on: microbial growth

Cc1c(CN(C)C(=O)/C=C/c2cnc3c(c2)CC(CCN)C(=O)N3)oc2ccccc12.Cl (centres unmarked) — MIC (broth dilution; BAA2473): 16 µg/mL
CC(C)Oc1c(NC(=O)c2ccc(NC(=O)[C@H](CC(N)=O)NC(=O)c3ccc(NC(=O)c4ccc(C#N)cn4)cc3)cc2)ccc(C(=O)Nc2ccc(C(=O)O)cc2)c1O — MIC (DSM30104): > 64 µg/mL
CCn1cc(C(=O)O)c(=O)c2cc(F)c(N3CCNCC3)cc21 — MIC (broth dilution; ATCC43816): 2 µM
O=C(O)c1cn(C2CC2)c2cc(N3CCNCC3)c(F)cc2c1=O — MIC (DSM30104): ≤ 0.03 µg/mL
C[C@@H](O)[C@H]1C(=O)N2C(C(=O)O)=C(S[C@@H]3CN[C@H](C(=O)N(C)C)C3)[C@H](C)[C@H]12 — MIC (broth dilution; ATCC700603): 0.63 µM
CC1(C)S[C@@H]2[C@H](NC(=O)COc3ccccc3)C(=O)N2[C@H]1C(=O)O — MIC (broth dilution; ATCC10031; 18 h): 4 µg/mL
CC(=O)NCN1N=C(C)C(=NNn2c(-c3ccccc3)nc3ccccc3c2=O)C1=O — MIC (broth dilution; 24 h): 59.9 µM
CCCCCC/C=C\CCCCCCCCCc1cc(O)cc(O)c1 — MIC (broth dilution; ATCC10031): > 64 µg/mL
CC1=NN(CNc2ccc(Cl)cc2)C(=O)C1=NNn1c(-c2ccccc2)nc2ccccc2c1=O — MIC (broth dilution; 24 h): 51.5 µM
CN(C)[C@@H]1C(O)=C(C(N)=O)C(=O)[C@@]2(O)C(O)=C3C(=O)c4c(cc5ccc(CN6CCCCC6)cc5c4O)C[C@H]3C[C@@H]12 — MIC (broth dilution; ATCC13883): 4 µg/mL
CCCCCCC#Cc1cncc(-c2nnc(SCc3ccc(Cl)cc3)n2C)c1 — MIC: ≥ 20 µg/mL
NC1CCCCc2c1[nH]c1ccc(Cl)c(Cl)c21 (centres unmarked) — MIC (broth dilution; ATCC10031): 8 µg/mL
NCC[C@H](O)C(=O)N[C@@H]1C[C@H](N)[C@@H](O[C@H]2O[C@H](CN)[C@@H](O)[C@H](O)[C@H]2O)[C@H](O)[C@H]1O[C@H]1O[C@H](CO)[C@@H](O)[C@H](N)[C@H]1O — MIC: 1 µg/mL
CC1=NN(CNc2ccc(C(=O)O)cc2)C(=O)C1=NNn1c(-c2ccccc2)nc2ccccc2c1=O — MIC (broth dilution; 24 h): 50.5 µM
Cn1c(SCc2ccc(Cl)cc2)nnc1-c1cncc(C#Cc2ccccc2)c1 — MIC: ≥ 20 µg/mL
CC1=NN(CNc2c(O)c(S(=O)(=O)O)cc3ccccc23)C(=O)C1=NNn1c(-c2ccccc2)nc2ccccc2c1=O — MIC (broth dilution; 24 h): 83.7 µM
CO[C@@H]1[C@@H](OC(N)=O)[C@@H](O)[C@H](Oc2ccc3c(O)c(NC(=O)c4ccc(O)c(CC=C(C)C)c4)c(=O)oc3c2C)OC1(C)C — MIC (broth dilution; ATCC700603): 160 µM
O=C1NN=C(N=Cc2ccccc2O)C1=NNn1c(-c2ccccc2)nc2ccccc2c1=O — MIC (broth dilution; 24 h): 55.4 µM
C[C@H]1COc2c(N3CCN(C)CC3)c(F)cc3c(=O)c(C(=O)O)cn1c23 — MIC (broth dilution; ATCC700603): 0.16 µM
CN(C)[C@@H]1C(O)=C(C(N)=O)C(=O)[C@@]2(O)C(O)=C3C(=O)c4c(cc5ccc(-c6ccccc6)cc5c4O)C[C@H]3C[C@@H]12 — MIC (broth dilution; ATCC13883): 32 µg/mL
CC[C@H]1OC(=O)[C@H](C)C(=O)[C@H](C)[C@@H](O[C@@H]2O[C@H](C)C[C@H](N(C)C)[C@H]2O)[C@](C)(OC)C[C@@H](C)C(=O)[C@H](C)[C@H]2N(CCCCn3cnc(-c4cccnc4)c3)C(=O)O[C@]12C — MIC (broth dilution; ATCC700603): 40 µM
CC(C)(O/N=C(\C(=O)N[C@@H]1C(=O)N2C(C(=O)[O-])=C(C[n+]3ccccc3)CS[C@H]12)c1csc(N)n1)C(=O)O — MIC (18 h, clinical isolate): > 128 µg/mL
C[C@@H]1O[C@@H]1P(=O)(O)O — MIC (broth dilution; ATCC700603): 80 µM
NC[C@@H]1O[C@H](O[C@H]2[C@@H](O)[C@H](O[C@@H]3[C@@H](O)[C@H](N)C[C@H](N)[C@H]3O[C@H]3O[C@H](CO)[C@@H](O)[C@H](O)[C@H]3N)O[C@@H]2CO)[C@H](N)[C@@H](O)[C@@H]1O — MIC: 1 µg/mL
O=C(Nc1ccc2c(c1)OC(F)(F)O2)Nc1ccc(Cl)c(C(F)(F)F)c1 — MIC (DSM30104): > 100 µM
O=C(Nc1ccc([N+](=O)[O-])cc1F)c1ccccc1O — MIC (broth dilution; BAA1705): > 64 µg/mL
CO[C@@H](C(N)=O)[C@H](NC(=O)c1ccc(NC(=O)c2ccc(C#N)cc2)cc1)C(=O)Nc1ccc(C(=O)Nc2ccc(C(=O)Nc3ccc(C(=O)O)cc3)c(O)c2OC(C)C)cc1 — MIC (DSM30104): 8 µg/mL
C/C(=C\C(=O)OCCCCCCCCC(=O)O)C[C@@H]1OC[C@H](C[C@@H]2O[C@H]2[C@@H](C)[C@H](C)O)[C@@H](O)[C@H]1O — MIC (broth dilution; ATCC700603): 160 µM
O=C1NN=C(N=Cc2ccccc2)C1=NNn1c(-c2ccccc2)nc2ccccc2c1=O — MIC (broth dilution; 24 h): 114 µM
CN(C)[C@@H]1C(O)=C(C(N)=O)C(=O)[C@@]2(O)C(O)=C3C(=O)c4c(cc5ccc(CN6CC(C#N)C6)cc5c4O)C[C@H]3C[C@@H]12 — MIC (broth dilution; ATCC13883): 16 µg/mL
NC1CCCCc2c1[nH]c1cc(Cl)c(Cl)cc21 (centres unmarked) — MIC (broth dilution; ATCC10031): 2 µg/mL
NC[C@H]1O[C@H](O[C@H]2[C@H](O)[C@@H](O[C@H]3O[C@H](CO)[C@@H](O)[C@H](N)[C@H]3O)[C@H](N)C[C@@H]2N)[C@H](N)C[C@@H]1O — MIC: 0.5 to 1 µg/mL
CN(Cc1ccc2cc3c(c(O)c2c1)C(=O)C1=C(O)[C@]2(O)C(=O)C(C(N)=O)=C(O)[C@@H](N(C)C)[C@@H]2C[C@@H]1C3)c1ccccc1 — MIC (broth dilution; ATCC13883): 32 µg/mL
CO/N=C(\C(=O)N[C@@H]1C(=O)N2C(C(=O)[O-])=C(C[N+]3(C)CCCC3)CS[C@H]12)c1csc(N)n1 — MIC (broth dilution; ATCC700603): 1.3 µM
CCCCCCC#Cc1cncc(-c2nnc(SCc3ccc(Cl)cc3)n2C2CC2)c1 — MIC: ≥ 20 µg/mL
CCC[C@@H]1C[C@@H](C(=O)N[C@@H]([C@H]2O[C@H](SC)[C@H](O)[C@@H](O)[C@H]2O)[C@H](C)Cl)N(C)C1 — MIC (broth dilution; ATCC700603): 640 µM
CCCCCCC#Cc1cncc(-c2nnc(SCc3ccc(C#N)cc3)n2C)c1 — MIC: ≥ 20 µg/mL
CO[C@H]1/C=C/O[C@@]2(C)Oc3c(C)c(O)c4c(O)c(c(/C=N/N5CCN(C)CC5)c(O)c4c3C2=O)NC(=O)/C(C)=C\C=C\[C@H](C)[C@H](O)[C@@H](C)[C@@H](O)[C@@H](C)[C@H](OC(C)=O)[C@@H]1C — MIC (ATCC13882): 16 µg/mL
